# Published values from different studies.
# Each line is one published result; the experiments were not run side by side.
# Target: Mitogen-activated protein kinase 14 (MAPK14, Homo sapiens, UniProt Q16539)
Compound,assay,conditions,remaining binding
N[C@H]1CCN(c2nccc(-c3cnn4ncccc34)n2)C1,binding,1 µM,100%
O=C(O)c1cc(-c2ccc(C3CCNCC3)cc2)c2ccc(-c3ccc(C(F)(F)F)cc3)cc2c1,"cell-free assay, competition with immobilised ligand",1 µM,100%
O=C(Nc1c[nH]nc1C(=O)NC1CCNCC1)c1cc(F)cc(F)c1,"binding, competition with immobilised ligand",1 µM,100%
C[C@@H]1CN(c2ccc3ncc(-c4ccc5[nH]nc(C6CC6)c5c4)n3n2)C[C@H](C)O1,"binding, competition with immobilised ligand",50 nM,100%
COC(=O)Nc1nc2ccc(C(=O)c3ccccc3)cc2[nH]1,"cell-free assay, competition with immobilised ligand",10 µM,17%
CC(=O)c1c(NS(C)(=O)=O)c2cc(-c3ccc(Cl)cc3)c(-c3ccc(Cl)cc3Cl)nc2n(C)c1=O,"cell-free assay, competition with immobilised ligand",1 µM,100%
FC(F)(F)Oc1cccc(-c2cnc3ccc(-c4ccncc4)nn23)c1,"cell-free assay, competition with immobilised ligand",5 µM,94%
O=C1CCc2cc(Nc3cc(OC4CCOCC4)c([N+](=O)[O-])cc3Cl)ccc2N1,"cell-free assay, competition with immobilised ligand",1 µM,100%
COc1ccnn2ncc(-c3ccnc(N(C)C)n3)c12,binding,1 µM,87%
CC(C)(C)c1ccc(-c2nc(CBr)nn2-c2cccc(O)c2)cc1,"cell-free assay, competition with immobilised ligand",10 µM,100%
COc1ccc2cc(OCC3(C(=O)O)CN(C(=O)c4ccc(F)cc4)C3)ccc2c1,"cell-free assay, competition with immobilised ligand",1 µM,100%
CN(CCCC(F)(F)F)c1nccc(-c2cnn3ncccc23)n1,binding,1 µM,100%
Cc1cnc(Nc2ccc(C(=O)N3CCC(N4CCCC4)CC3)cc2)nc1-c1cc2ccccc2s1,"binding, competition with immobilised ligand",1 µM,100%
c1cnn2ncc(-c3ccnc(N4CCC45COC5)n3)c2c1,binding,1 µM,87%
COc1cnc(Nc2cccc(S(N)(=O)=O)c2)nc1N1CCN(c2ccccc2)CC1,"binding, competition with immobilised ligand",1 µM,100%
Cc1cnn2ncc(-c3ccnc(N(C)C)n3)c2c1,binding,1 µM,100%
O=C(O)[C@H]1[C@H](Cn2nnc3ccccc3c2=O)CC[C@@H]1C(=O)c1ccc(OCCC2CCOCC2)cc1,"cell-free assay, competition with immobilised ligand",1 µM,85%
CN(C)c1ncc(F)c(-c2cnn3ncccc23)n1,binding,1 µM,100%
CNCc1ccccc1-c1csc([C@H](C)Nc2nc(C)nc3cc(OC)c(OC)cc23)c1,"cell-free assay, competition with immobilised ligand",1 µM,100%
C[C@H]1CCN(c2nccc(-c3cnn4ncccc34)n2)C1,binding,1 µM,100%
O=C(NCCCN1CCOCC1)c1ccc(Nc2nccc(-c3cc4ccccc4s3)n2)cc1,"binding, competition with immobilised ligand",1 µM,96%
O=C(Nc1ccc(Oc2ccc(F)cc2)cc1)N1CCc2ncccc2[C@H]1c1ccc(F)cc1,"cell-free assay, competition with immobilised ligand",1 µM,100%
O=C(c1ccc(Nc2ncc(Cl)c(-c3cc4ccccc4s3)n2)cc1)N1CCC(N2CCCC2)CC1,"binding, competition with immobilised ligand",1 µM,100%
COc1cc(-c2cn(C3CCc4ccccc4N(CC(F)(F)F)C3=O)nn2)ccc1-n1ccc(C)n1 (stereo not shown),"cell-free assay, competition with immobilised ligand",1 µM,94%
Nc1ncc2c(n1)-c1c([nH]c3ccc(C#CC4CC4)cc13)CCCC2,"binding, competition with immobilised ligand",1 µM,98%
